Reference: ChEMBL document CHEMBL1671800, “Synthesis and antimycobacterial properties of N-substituted 6-amino-5-cyanopyrazine-2-carboxamides” (2011)
Converted amounts (≈) assume the structure as drawn. The source made the active and inactive calls. The calls are words filed in the database; no cut-off is given here.

Columns and labels:
Nakaseomyces glabratus [1] = assay: Antifungal activity against Candida glabrata 20/I after 48 hrs by broth microdilution method; assay type: functional
In short: (§1)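 Broth microdilution. Compounds in DMSO were diluted twofold in RPMI 1640 with glutamine, buffered to pH 7.0 with MOPS. Final DMSO was at most 2.5% (v/v). Plates were incubated statically, in the dark and humid, at 35 °C and read at 24 and 48 h.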

Mycobacterium avium [2] = assay: Antimycobacterial activity against Mycobacterium avium CNCTC My 80/72 after 14 days by microdilution method; assay type: functional; conditions: CNCTC My 80/72, 336 h
In short: (§2)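 Compounds in DMSO were diluted in Šula's semisynthetic medium, pH 5.5, to final 200–3.125 μg/mL, with DMSO at most 1% (v/v). Mycobacteria were added as a suspension in isotonic saline and grown at 37 °C. MIC was read visually after 14 days as the lowest concentration inhibiting growth.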

Pichia kudriavzevii [3] = assay: Antifungal activity against Candida krusei E28 after 24 hrs by broth microdilution method; assay type: functional; conditions: E28, 24 h; in short: as §1
Klebsiella pneumoniae [4] = assay: Antibacterial activity against Klebsiella pneumoniae D11750/08 after 24 to 48 hrs by broth microdilution method; assay type: functional, organism-based
Candida albicans [5] = assay: Antifungal activity against Candida albicans ATCC 44859 after 24 hrs by broth microdilution method; assay type: functional; conditions: ATCC 44859, 24 h; in short: as §1
Staphylococcus aureus [6] = assay: Antibacterial activity against methicillin-resistant Staphylococcus aureus H 5996/08 after 24 to 48 hrs by broth microdilution method; assay type: functional, organism-based
In short: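 Strains were subcultured on Mueller-Hinton agar at 35 °C, and the inoculum was suspended in 0.85% saline to 0.5 McFarland (1.5×10^8 CFU/mL). Microdilution was done in Mueller-Hinton broth, pH 7.0, with final DMSO at most 1% (v/v). MIC, set at 95% growth inhibition versus control, was read after 24 and 48 h of static incubation at 35 °C.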

Candida tropicalis [7] = assay: Antifungal activity against Candida tropicalis 156 after 48 hrs by broth microdilution method; assay type: functional; conditions: Candida tropicalis, 156, 48 h; in short: as §1
Mycobacterium avium [8] = assay: Antimycobacterial activity against Mycobacterium avium CNCTC My 152/73 after 14 days by microdilution method; assay type: functional; conditions: CNCTC My 152/73, 336 h; in short: as §2
[9] = tested on: Mycobacterium tuberculosis; assay: Antimycobacterial activity against Mycobacterium tuberculosis H37Rv CNCTC My 331/88 after 14 days by microdilution method; assay type: functional; conditions: H37Rv CNCTC My 331/88, 336 h; in short: as §2
Candida albicans [10] = assay: Antifungal activity against Candida albicans ATCC 44859 after 48 hrs by broth microdilution method; assay type: functional; conditions: ATCC 44859, 48 h; in short: as §1
[11] = tested on: Trichophyton mentagrophytes; assay: Antifungal activity against Trichophyton mentagrophytes 445 after 120 hrs by broth microdilution method; assay type: functional; conditions: Trichophyton mentagrophytes, 445, 120 h
In short: (§3)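 Trichophyton mentagrophytes was tested by twofold broth microdilution in MOPS-buffered RPMI 1640 with glutamine, pH 7.0, with final DMSO at most 2.5% (v/v). Incubation was static, dark and humid at 35 °C, and plates were read at 72 and 120 h.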

Staphylococcus aureus [12] = assay: Antibacterial activity against Staphylococcus aureus CCM 4516/08 after 24 to 48 hrs by broth microdilution method; assay type: functional, organism-based
In short: (§4)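 Strains subcultured on Mueller-Hinton agar at 35 °C and passaged onto MHA before testing. Inoculum suspended in sterile 0.85% saline and adjusted to 0.5 McFarland (1.5×10^8 CFU/mL). Compounds in DMSO (final ≤1% v/v) in Mueller-Hinton broth at pH 7.0, with medium and DMSO-alone controls. Static incubation at 35 °C; MIC taken as 95% growth inhibition versus control at 24 and 48 h.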

Trichosporon beigelii [13] = assay: Antifungal activity against Trichosporon beigelii 1188 after 48 hrs by broth microdilution method; assay type: functional; conditions: Trichosporon beigelii, 1188, 48 h; in short: as §1
[14] = tested on: Staphylococcus epidermidis; assay: Antibacterial activity against Staphylococcus epidermidis H 6966/08 after 24 to 48 hrs by broth microdilution method; assay type: functional, organism-based
Aspergillus fumigatus [15] = assay: Antifungal activity against Aspergillus fumigatus 231 after 48 hrs by broth microdilution method; assay type: functional; conditions: Aspergillus fumigatus, 231, 48 h; in short: as §1
Escherichia coli = assay: Antibacterial activity against Escherichia coli CCM 4517 after 24 to 48 hrs by broth microdilution method; assay type: functional, organism-based; in short: as §4
Aspergillus fumigatus [16] = assay: Antifungal activity against Aspergillus fumigatus 231 after 24 hrs by broth microdilution method; assay type: functional; conditions: Aspergillus fumigatus, 231, 24 h; in short: as §1
Pichia kudriavzevii [17] = assay: Antifungal activity against Candida krusei E28 after 48 hrs by broth microdilution method; assay type: functional; conditions: E28, 48 h; in short: as §1
Enterobacter sp. = assay: Antibacterial activity against Enterobacter sp. J 14365/ 08 after 24 to 48 hrs by broth microdilution method; assay type: functional, organism-based
Mycobacterium kansasii = assay: Antimycobacterial activity against Mycobacterium kansasii CNCTC My 235/80 after 6 days by microdilution method; assay type: functional; conditions: CNCTC My 235/80, 144 h
In short: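 Compounds were dissolved in DMSO and diluted in Šula's semisynthetic medium at pH 5.5, at final concentrations of 200 to 3.125 μg/mL in twofold steps; DMSO stayed ≤1% v/v. The strain was added as a suspension in isotonic saline and incubated at 37 °C. Growth was read visually after 6 days; MIC is the lowest concentration that inhibited growth. Pyrazinamide served as standard.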

Lichtheimia corymbifera [18] = assay: Antifungal activity against Absidia corymbifera 272 after 48 hrs by broth microdilution method; assay type: functional; conditions: Lichtheimia corymbifera, 272, 48 h; in short: as §1
Pseudomonas aeruginosa = assay: Antibacterial activity against Pseudomonas aeruginosa CCM 1961 after 24 to 48 hrs by broth microdilution method; assay type: functional, organism-based; in short: as §4
Nakaseomyces glabratus [19] = assay: Antifungal activity against Candida glabrata 20/I after 24 hrs by broth microdilution method; assay type: functional; in short: as §1
Candida tropicalis [20] = assay: Antifungal activity against Candida tropicalis 156 after 24 hrs by broth microdilution method; assay type: functional; conditions: Candida tropicalis, 156, 24 h; in short: as §1
Klebsiella pneumoniae [21] = assay: Antibacterial activity against ESBL-positive Klebsiella pneumoniae J 14368/08 after 24 to 48 hrs by broth microdilution method; assay type: functional, organism-based
Trichosporon beigelii [22] = assay: Antifungal activity against Trichosporon beigelii 1188 after 24 hrs by broth microdilution method; assay type: functional; conditions: Trichosporon beigelii, 1188, 24 h; in short: as §1
[23] = tested on: Trichophyton mentagrophytes; assay: Antifungal activity against Trichophyton mentagrophytes 445 after 72 hrs by broth microdilution method; assay type: functional; conditions: Trichophyton mentagrophytes, 445, 72 h; in short: as §3
Lichtheimia corymbifera [24] = assay: Antifungal activity against Absidia corymbifera 272 after 24 hrs by broth microdilution method; assay type: functional; conditions: Lichtheimia corymbifera, 272, 24 h; in short: as §1

Structure (SMILES) | MIC (Nakaseomyces glabratus [1]) | MIC (Mycobacterium avium [2]) | MIC (Pichia kudriavzevii [3]) | Activity (Klebsiella pneumoniae [4]) | MIC (Candida albicans [5]) | Activity (Staphylococcus aureus [6]) | MIC (Candida tropicalis [7]) | MIC (Mycobacterium avium [8]) | MIC [9] | MIC (Candida albicans [10]) | MIC [11] | Activity (Staphylococcus aureus [12]) | MIC (Trichosporon beigelii [13]) | Activity [14] | MIC (Aspergillus fumigatus [15]) | Activity (Escherichia coli) | MIC (Aspergillus fumigatus [16]) | MIC (Pichia kudriavzevii [17]) | Activity (Enterobacter sp.) | MIC (Mycobacterium kansasii) | further results
CCCCCNc1nc(C(N)=O)cnc1C#N | > 250 µM | > 200 µg/mL | 62.5 µM (≈ 14.6 µg/mL) | inactive | 250 µM (≈ 58.3 µg/mL) | inactive | > 250 µM | > 200 µg/mL | > 200 µg/mL | > 250 µM | > 250 µM | inactive | > 250 µM | inactive | > 250 µM | inactive | 250 µM (≈ 58.3 µg/mL) | 250 µM (≈ 58.3 µg/mL) | inactive | > 200 µg/mL | MIC (Lichtheimia corymbifera [18]): > 250 µM; Activity (Pseudomonas aeruginosa): inactive; MIC (Nakaseomyces glabratus [19]): 250 µM (≈ 58.3 µg/mL); MIC (Candida tropicalis [20]): > 250 µM; Activity (Klebsiella pneumoniae [21]): inactive; MIC (Trichosporon beigelii [22]): > 250 µM; MIC [23]: > 250 µM; MIC (Lichtheimia corymbifera [24]): 125 µM (≈ 29.2 µg/mL)
N#Cc1ncc(C(N)=O)nc1Cl | > 500 µM | 25 µg/mL (≈ 137 µM) | > 500 µM | inactive | 125 µM (≈ 22.8 µg/mL) | inactive | > 500 µM | 25 µg/mL (≈ 137 µM) | 25 µg/mL (≈ 137 µM) | 125 µM (≈ 22.8 µg/mL) | 62.5 µM (≈ 11.4 µg/mL) | inactive | > 500 µM | inactive | > 500 µM | inactive | > 500 µM | > 500 µM | inactive | 25 µg/mL (≈ 137 µM) | MIC (Lichtheimia corymbifera [18]): 250 µM (≈ 45.6 µg/mL); Activity (Pseudomonas aeruginosa): inactive; MIC (Nakaseomyces glabratus [19]): > 500 µM; MIC (Candida tropicalis [20]): > 500 µM; Activity (Klebsiella pneumoniae [21]): inactive; MIC (Trichosporon beigelii [22]): > 500 µM; MIC [23]: 62.5 µM (≈ 11.4 µg/mL); MIC (Lichtheimia corymbifera [24]): 250 µM (≈ 45.6 µg/mL)
